B1: tRNA (parent)
chain: GUUCCGUUGGCGUAAUGGUAACGCGUCUCCCUCCUAAGGAGAAGACUGCGGGUUCGAGUCCCGUACGGAACG

In the RNAGym collection of RNA variant scans (doi:10.1126/science.aae0568) one finds yeast fitness data, which are given here for 167 variants.

Fewer inactive variants are shown than the library holds.

Variants of B1 are the subject of this data set. Put plainly: yeast fitness relative to wild type (ratio to wild type); higher = fitter; tRNA-Arg(CCU), competitive growth, 37 C, YPD. The procedure, abridged:
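Gene amplicons from the start population and from each of six end populations were read by 100-nucleotide paired-end sequencing. Those end populations came from pooled Saccharomyces cerevisiae strains carrying tRNA-Arg(CCU) gene variants at the native locus, competed in YPD at 37°C for 24 hours. Fitness relative to wild type was worked out from changes in genotype frequencies. Genotypes needed ≥ 100 starting reads, and estimates < 0.5 were set to 0.5.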
For C24U A37G, the yeast fitness amounted to 0.708.

Regarding G9C U28A, the yeast fitness was 0.708.

Regarding G6A U19C, the yeast fitness is 0.99.

As to C11A U59C C66U A70C, the yeast fitness is no more than 0.5.

In the case of G6C U47A C60G, the yeast fitness is no more than 0.5.

In the case of C4A C33A C60A U64C, the yeast fitness is no more than 0.5.

U3C C27U U35C: the yeast fitness turned out to be 0.626.

With C5A G17A C55U, the yeast fitness was no more than 0.5.

Regarding U7A G18A, the yeast fitness turned out to be 0.689.

For the variant G9C C55A A69C, the yeast fitness is no more than 0.5.

With G25A A40C C55G C61A, the yeast fitness is no more than 0.5.

As for C4G A14U G23A G56C, the yeast fitness was no more than 0.5.

Turning to A14U C55A U59G A65C, the yeast fitness amounted to 0.561.

As to C4U U19C, the yeast fitness is 0.927.

Turning to C11A A21G A40G, the yeast fitness is 0.571.

Turning to C31A U47C C61A, the yeast fitness is no more than 0.5.

For the variant G23C C31U, the yeast fitness came to 0.579.

For the variant U13A G48A, the yeast fitness was 1.03.

Regarding C4A A20G A37U C61A, the yeast fitness was no more than 0.5.

As for C5A A14G A15G C22G A37U, the yeast fitness is no more than 0.5.

As to A42G C61U G63C, the yeast fitness was no more than 0.5.

Regarding C29G G58C, the yeast fitness was 0.642.

Consider G10A C46G A65C, for which the yeast fitness came out at 0.597.

For the variant C24A U32A C55A G68C, the yeast fitness is no more than 0.5.

On to A15C A40U A70U, for which the yeast fitness amounted to 0.563.

For U7A A20G C31U A57G A70C, the yeast fitness was no more than 0.5.

As to C4U U8G A15U, the yeast fitness is no more than 0.5.

On to C11A A42G A43U C46U, for which the yeast fitness was found to be 0.532.

Take G10A C27G G48C C62A: the yeast fitness is no more than 0.5.

Consider C5U U26A C46G, for which the yeast fitness is 0.717.

For the variant A36G C55A, the yeast fitness is 0.729.

As for C27A C60G U64C, the yeast fitness turned out to be 0.779.

For C11G A42C, the yeast fitness is 0.636.

Take C5A U7C A36G: the yeast fitness was no more than 0.5.

As for C11U C24A, the yeast fitness stood at 0.606.

Consider A42G G56A, for which the yeast fitness came out at 0.87.

C29U G44C A57U: the yeast fitness worked out at 0.635.

With C5G C11A A15G G18A C30G G68A, the yeast fitness was no more than 0.5.

On to U2G C5A G10C, for which the yeast fitness was no more than 0.5.

U8A G44A U64C C66A: the yeast fitness was no more than 0.5.

Consider C22A G25A A65U, for which the yeast fitness is 0.684.

Regarding U3A C11G G12A C22U G39A A65G, the yeast fitness is no more than 0.5.

Take G6C A42C C49U: the yeast fitness was no more than 0.5.

With U16A A57U C66U, the yeast fitness stood at 0.528.

With G6A G23C G68A, the yeast fitness was no more than 0.5.

Regarding U16C A21U C31G, the yeast fitness is 0.537.

Turning to U3A G10C A36U A40C A57C, the yeast fitness was no more than 0.5.

With A21U C31A G39C C62G, the yeast fitness is no more than 0.5.

Consider C27U C31U U35C A36U C55A C66G, for which the yeast fitness amounted to 0.777.

Consider C27U A40U, for which the yeast fitness was 0.925.

With A21G G39A, the yeast fitness came to 0.809.

With U2A C4A U26C C31U G38A, the yeast fitness is no more than 0.5.

As to U16G C46A G56C A70G, the yeast fitness was no more than 0.5.

With A15C G18A C24A C34U C46G, the yeast fitness was no more than 0.5.

As to A20G G41C, the yeast fitness was 1.01.

On to A14G C22G C30G G68A, for which the yeast fitness was no more than 0.5.

Take A43G A70U: the yeast fitness was determined as 1.01.

Consider U3G C4A, for which the yeast fitness came out at 0.949.

For A20C A43C, the yeast fitness turned out to be 0.816.

U16A C55G C61U: the yeast fitness is no more than 0.5.

Turning to U26A A42C A45G C49U, the yeast fitness is no more than 0.5.

As to G6A C30A A45U, the yeast fitness turned out to be 0.667.

As to C5G A21G C49A U54C A65G, the yeast fitness is no more than 0.5.

In the case of A15U G38C G50C C60U, the yeast fitness is no more than 0.5.

In the case of C11A G52C, the yeast fitness came out at 0.596.

For G6C C55G A70C, the yeast fitness was no more than 0.5.

As to A42U C61U C62U, the yeast fitness was found to be 0.612.

For U2C A37G C49G A57U G68C A70G, the yeast fitness was no more than 0.5.

Regarding A20G U53C C55A, the yeast fitness is no more than 0.5.

Regarding A20U C33A G44A C62U, the yeast fitness was no more than 0.5.

For the variant G12C G25A C33G A37G A40C C49G G67C, the yeast fitness is no more than 0.5.

As for C4A A20U A43U, the yeast fitness was no more than 0.5.

On to G10A C29A C55G A65G, for which the yeast fitness was 0.649.

On to G18A C31A, for which the yeast fitness came out at 0.554.

In the case of C34U G39C A45G, the yeast fitness was no more than 0.5.

With G23A A36U A40C G52A C61G, the yeast fitness worked out at 0.639.

For A37C G56A G68U, the yeast fitness worked out at 0.602.

With C11A A21C U28A C55U C62U G67C, the yeast fitness was no more than 0.5.

Turning to C5G U7G U32C, the yeast fitness stood at 0.604.

With A14C U16C C62U A65U, the yeast fitness was no more than 0.5.

For the variant U7C A37G C55A G58C, the yeast fitness was no more than 0.5.

As to C24A A45G A65U, the yeast fitness turned out to be 0.552.

On to C22A G23C C49G, for which the yeast fitness was no more than 0.5.

Turning to U8C C11U U16C C46U C49A, the yeast fitness was determined as 0.573.

Regarding G9C A21G C60A, the yeast fitness was no more than 0.5.

Regarding G12A G23A U28G G56C A65U, the yeast fitness amounted to 0.762.

U8C G18A A45U G67C: the yeast fitness was determined as 0.552.

On to C24G A36U, for which the yeast fitness is no more than 0.5.

With C31A G39C C66U, the yeast fitness is no more than 0.5.

Take C5U U16G A40G A42U G52A: the yeast fitness is no more than 0.5.

With U16C C55A, the yeast fitness was 0.664.

For the variant A21U C31G A45C, the yeast fitness is no more than 0.5.

For the variant C4A C29G A40U, the yeast fitness is no more than 0.5.

On to U19C A20C C33U U35A G58A, for which the yeast fitness was no more than 0.5.

For the variant A20C C29U C66U, the yeast fitness was 0.603.

For A43U U53A, the yeast fitness turned out to be 0.666.

U26C A42C U54A: the yeast fitness was no more than 0.5.

With U2A A14G, the yeast fitness amounted to 0.891.

Take U54C A65U: the yeast fitness is 0.894.

For the variant G18C A21G G56A, the yeast fitness stood at 0.575.

On to U26G C27G A57C C66U A69U, for which the yeast fitness is no more than 0.5.

A21G G39C C46G: the yeast fitness was 0.627.

As for C5A A21G C22G C27A C33U A40U C55G, the yeast fitness was no more than 0.5.

C27U A37C A40U A43U C66U: the yeast fitness came to 0.583.

Take C34G C60U C61U: the yeast fitness worked out at 0.545.

On to G9C A21C C29U, for which the yeast fitness was no more than 0.5.

Regarding G9A G48A G68C, the yeast fitness is 0.984.

In the case of G10A G17A C30G U35A G50A, the yeast fitness was found to be 0.626.

Turning to C24G C27U A40U A57G C62G, the yeast fitness was no more than 0.5.

Turning to C11G G12C A40G U47C G50C, the yeast fitness amounted to 0.897.

As for G10C C24G C34G U54G A70U, the yeast fitness is 0.703.

Consider C5U A20C A70U, for which the yeast fitness is 0.732.

Regarding C55G C66G, the yeast fitness was determined as 0.768.

As for U3C C4U U64A, the yeast fitness came out at 0.617.

As for U13A A43C A57C A70U, the yeast fitness is 0.551.

As to U2G C4A G38C G50A, the yeast fitness worked out at 0.713.

Take U7C A21C C34A U35G G44C C61G: the yeast fitness is no more than 0.5.

On to U3A G9A C30A A42U C49U U59C A69C, for which the yeast fitness is no more than 0.5.

With C11U A14G C27G C31U G68C, the yeast fitness was no more than 0.5.

With G6A A36C A37G G52A A70U, the yeast fitness is no more than 0.5.

As to C5U A21U C33U G50A, the yeast fitness is 0.65.

As for C24A C30U A45G, the yeast fitness was no more than 0.5.

Regarding U2C G25A A42U C55G, the yeast fitness is no more than 0.5.

In the case of G25A C30A G67U, the yeast fitness amounted to 0.776.

On to U7C U35C A37C, for which the yeast fitness came to 0.732.

As to G9A G25C A42C, the yeast fitness is 1.

For C5G U13C C22G C33A, the yeast fitness came to 0.635.

In the case of C4A U26A U32G U53A C62A G68C, the yeast fitness is no more than 0.5.

For A57G G67A, the yeast fitness worked out at 0.878.

On to G10A C30U A43U C55A, for which the yeast fitness is no more than 0.5.

As for A15G U19G A40G, the yeast fitness came to 0.582.

With U8A A14G C24G A45C, the yeast fitness is 0.632.

On to U16A C24U C61G A65G, for which the yeast fitness is no more than 0.5.

Consider G9C C27U C33G, for which the yeast fitness is no more than 0.5.

As to A20U A45C A65C, the yeast fitness turned out to be 0.63.

As to G9C G63A C66U, the yeast fitness is no more than 0.5.

With C5U U26C, the yeast fitness turned out to be 0.862.

As to G17A U32A G67C, the yeast fitness stood at 0.6.

With A15G A21C C34U C61U, the yeast fitness was no more than 0.5.

For the variant U3C A15G C30G G56A G63C G67A, the yeast fitness was no more than 0.5.

For the variant A40U G52A C60U G63C, the yeast fitness was found to be 0.661.

Turning to C29A C33G U35C C49U A57C C60A, the yeast fitness was determined as 0.644.

Turning to U2A C33A C34U G56A, the yeast fitness is 0.542.

Consider A21C A57C, for which the yeast fitness amounted to 0.548.

In the case of C22G A43U G52A U54C G56U U64C, the yeast fitness was no more than 0.5.

Consider G41C A42C C49U, for which the yeast fitness was no more than 0.5.

In the case of C4U C27A C31U C60G, the yeast fitness was no more than 0.5.

Regarding U3A C31U A57U, the yeast fitness was 0.598.

In the case of G9C A14G C55G C61U, the yeast fitness was no more than 0.5.

Regarding A43C C55A, the yeast fitness amounted to 0.588.

On to C11G A14C C24G A36C G68A, for which the yeast fitness came out at 0.584.

For G56C C61A G63U, the yeast fitness was found to be 0.539.

In the case of G12A U28G, the yeast fitness stood at 0.607.

For C30G C33G C34U A42U C55A, the yeast fitness is no more than 0.5.

For C27U C33U U47A A70C, the yeast fitness is no more than 0.5.

Consider C34U C49U C61U, for which the yeast fitness amounted to 0.512.

For C31A A42G G67A A69U, the yeast fitness stood at 0.625.

For A14G A20C A36U G39C, the yeast fitness is no more than 0.5.

With G48A G56A A65G, the yeast fitness was 0.718.

For A15G C24U C34U C61U, the yeast fitness was no more than 0.5.

Turning to C11U A15C A70U, the yeast fitness was 0.586.

Regarding U26A C30A C34A G48C, the yeast fitness was 0.583.

On to G44C A65G A70C, for which the yeast fitness came out at 0.682.

In the case of G9A A21U G48C C55A C66G G67C, the yeast fitness is no more than 0.5.

Consider C4G C11G U64A, for which the yeast fitness was no more than 0.5.

Consider G9A C31A A43U C61A, for which the yeast fitness was no more than 0.5.

In the case of C11A U16C G18C C61A G67A, the yeast fitness is no more than 0.5.
